Assay results from ChEMBL document CHEMBL4680104, “Structure-Based Optimization of Small-Molecule Inhibitors for the β-Catenin/B-Cell Lymphoma 9 Protein-Protein Interaction” (J Med Chem, 2018).
Active and inactive are the calls of the source. No cut-off for these calls is given here.

Legend:
[1] = biological target: T1, beta-catenin-B-cell lymphoma 9 protein complex (Homo sapiens, UniProt P35222); test: Inhibition of protein interaction between beta-catenin (unknown origin)/BCL9 in HEK293 cells transfected with beta-catenin assessed as reduction in Wnt/beta-catenin transactivation incubated for 24 hrs by Wnt-responsive TOP-Flash luciferase reporter assay; assay type: cell-based
T1 sequence (P35222 whole entry): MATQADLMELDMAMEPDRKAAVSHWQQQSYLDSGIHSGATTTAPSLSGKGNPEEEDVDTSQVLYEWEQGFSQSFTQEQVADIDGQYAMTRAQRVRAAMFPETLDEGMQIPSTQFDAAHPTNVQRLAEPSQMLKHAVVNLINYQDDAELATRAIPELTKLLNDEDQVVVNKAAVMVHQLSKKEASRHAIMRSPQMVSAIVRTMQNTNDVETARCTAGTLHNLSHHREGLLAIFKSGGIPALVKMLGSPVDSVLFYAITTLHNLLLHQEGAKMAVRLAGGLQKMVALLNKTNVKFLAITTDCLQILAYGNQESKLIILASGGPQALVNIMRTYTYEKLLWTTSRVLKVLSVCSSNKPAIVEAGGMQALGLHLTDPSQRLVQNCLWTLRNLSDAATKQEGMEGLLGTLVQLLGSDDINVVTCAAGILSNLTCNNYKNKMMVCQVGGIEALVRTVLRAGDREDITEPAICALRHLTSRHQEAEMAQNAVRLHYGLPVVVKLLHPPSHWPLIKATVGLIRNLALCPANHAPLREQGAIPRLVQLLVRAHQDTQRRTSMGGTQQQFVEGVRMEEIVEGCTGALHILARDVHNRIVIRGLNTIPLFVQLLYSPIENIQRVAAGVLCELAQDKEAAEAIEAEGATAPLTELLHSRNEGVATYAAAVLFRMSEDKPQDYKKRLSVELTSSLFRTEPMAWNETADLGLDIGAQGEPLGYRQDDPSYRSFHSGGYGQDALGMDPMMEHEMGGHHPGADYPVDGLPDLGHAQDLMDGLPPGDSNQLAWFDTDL
T1 sequence (O00512 whole entry): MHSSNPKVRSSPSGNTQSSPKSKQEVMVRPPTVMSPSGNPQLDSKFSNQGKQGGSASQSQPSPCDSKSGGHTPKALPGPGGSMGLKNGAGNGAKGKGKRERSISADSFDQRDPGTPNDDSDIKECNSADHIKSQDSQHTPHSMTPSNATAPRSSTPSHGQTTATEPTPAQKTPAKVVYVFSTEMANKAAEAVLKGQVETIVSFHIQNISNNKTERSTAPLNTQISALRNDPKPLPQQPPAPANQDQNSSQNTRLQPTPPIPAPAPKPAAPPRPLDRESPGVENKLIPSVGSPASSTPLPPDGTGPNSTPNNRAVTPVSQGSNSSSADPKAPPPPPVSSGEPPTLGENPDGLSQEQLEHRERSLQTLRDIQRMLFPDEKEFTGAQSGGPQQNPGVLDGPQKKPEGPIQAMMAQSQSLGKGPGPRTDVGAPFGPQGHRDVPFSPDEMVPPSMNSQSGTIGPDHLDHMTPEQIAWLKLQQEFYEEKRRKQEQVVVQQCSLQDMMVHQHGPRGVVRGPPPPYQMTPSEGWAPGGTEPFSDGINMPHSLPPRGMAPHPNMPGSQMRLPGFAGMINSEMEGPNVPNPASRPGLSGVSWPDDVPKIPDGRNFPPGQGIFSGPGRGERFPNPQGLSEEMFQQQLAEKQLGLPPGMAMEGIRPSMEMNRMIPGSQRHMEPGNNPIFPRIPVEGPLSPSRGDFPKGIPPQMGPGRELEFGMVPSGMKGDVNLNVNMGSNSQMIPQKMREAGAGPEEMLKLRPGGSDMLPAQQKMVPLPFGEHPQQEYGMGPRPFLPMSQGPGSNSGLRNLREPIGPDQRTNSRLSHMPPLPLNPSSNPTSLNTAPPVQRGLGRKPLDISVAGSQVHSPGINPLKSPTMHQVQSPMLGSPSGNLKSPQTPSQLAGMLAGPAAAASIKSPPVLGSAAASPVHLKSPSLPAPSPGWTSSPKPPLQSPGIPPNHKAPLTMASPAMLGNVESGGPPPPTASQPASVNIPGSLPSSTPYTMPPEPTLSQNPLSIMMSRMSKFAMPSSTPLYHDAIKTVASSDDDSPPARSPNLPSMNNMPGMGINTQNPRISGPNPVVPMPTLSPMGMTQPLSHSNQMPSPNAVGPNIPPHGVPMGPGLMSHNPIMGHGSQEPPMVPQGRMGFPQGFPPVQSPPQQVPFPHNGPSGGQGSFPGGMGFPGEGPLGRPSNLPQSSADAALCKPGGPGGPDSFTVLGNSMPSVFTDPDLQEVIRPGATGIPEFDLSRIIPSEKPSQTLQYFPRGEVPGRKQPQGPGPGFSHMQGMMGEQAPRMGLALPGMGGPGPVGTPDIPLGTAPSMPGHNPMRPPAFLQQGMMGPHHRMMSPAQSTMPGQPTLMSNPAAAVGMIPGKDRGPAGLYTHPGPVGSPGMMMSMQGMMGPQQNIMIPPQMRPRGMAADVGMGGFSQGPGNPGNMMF
Summary of the method: (§1)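 HEK293 cells were cotransfected using FuGENE6 with 45 ng TOPFlash or FOPFlash reporter, 135 ng pcDNA3.1-β-catenin and 20 ng pCMV-RL normalization reporter. After 24 h in DMEM with 10% FBS at 37 °C, inhibitors or DMSO were added for 24 h. Reporter activity was read with a dual luciferase system, normalized, and compared with DMSO-treated cells. Triplicate.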

[2] = biological target: T1, beta-catenin-B-cell lymphoma 9 protein complex; test: Inhibition of protein interaction between C-terminal 6x-histidine tagged full-length beta-catenin (1 to 781 residues) (unknown origin)/N-terminal biotinylated human BCL9 ( 350 to 375 residues) incubated for 1 hr by Alpha-screen competitive inhibition assay; assay type: protein-complex assay
Summary of the method: (§2)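 Full-length β-catenin (residues 1–781) with a C-terminal His6 tag was expressed in E. coli BL21(DE3) after IPTG induction at 20 °C. It was purified by Ni-NTA, anion-exchange and size-exclusion chromatography. For the assay, 40 nM β-catenin was preincubated for 30 min at 4 °C with 5 nM biotinylated BCL9 or 10 nM biotinylated E-cadherin. Inhibitor was then added for 1 h at 4 °C, followed by 10 μg/mL donor and acceptor beads for 1 h at 4 °C. IC50 was obtained by nonlinear fit and converted to Ki by the Nikolovska-Coleska method. Triplicate, mean ± SD.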

SW480 [3] = test: Cytotoxicity in human SW480 cells assessed as reduction in cell viability incubated for 72 hrs by MTS assay; assay type: functional, cell-based; conditions: SW480, 72 h
Summary of the method: (§3)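 Cells seeded at 5 × 10^3 cells/well, kept overnight at 37 °C, then exposed to inhibitors at various concentrations for 72 h. Viability read with a freshly mixed PMS (0.92 mg/mL) : MTS (2 mg/mL) reagent at 1:19, incubated 3 h at 37 °C, A490 measured. […] Triplicate; mean ± SD.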

[4] = biological target: T1, beta-catenin-B-cell lymphoma 9 protein complex; test: Inhibition of protein interaction between beta-catenin (unknown origin)/BCL9 in human SW480 cells transfected with beta-catenin assessed as reduction in Wnt/beta-catenin transactivation incubated for 24 hrs by Wnt-responsive TOP-Flash luciferase reporter assay; assay type: cell-based
SW480 [5] = test: Cytotoxic activity in human SW480 cells at 800 uM incubated for 4 hrs by LDH release assay; assay type: cell-based; conditions: sw480, 4 h
Summary of the method: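 SW480 cells were seeded at 2 × 10^4 cells/well and kept overnight at 37 °C. They were then exposed to a range of inhibitor concentrations for 4 h. LDH in the culture supernatant was measured with a diagnostic kit by absorbance at 490 nm. Percent cytotoxicity was calculated from experimental release against maximum release, with background subtracted. Run in triplicate.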

HCT-116 = test: Cytotoxicity in human HCT-116 cells assessed as reduction in cell viability incubated for 72 hrs by MTS assay; assay type: functional, cell-based; conditions: HCT-116, 72 h; summary of the method: as §3
[6] = Inhibition of protein interaction between C-terminal 6x-histidine tagged full-length beta-catenin (1 to 781 residues) (unknown origin)/N-terminal biotinylated human E-cadherin (824 to 877 residues) incubated for 1 hr by Alpha-screen competitive inhibition assay; summary of the method: as §2
[7] = biological target: T2, beta-catenin-B-cell lymphoma 9 protein complex (Homo sapiens) (UniProt P35222+O00512); test: Inhibition of protein interaction between beta-catenin (unknown origin)/BCL9 in human HEK293 cells transfected with beta-catenin assessed as reduction in Wnt/beta-catenin transactivation incubated for 24 hrs by Wnt-responsive FOP-Flash luciferase reporter assay
[8] = biological target: T2, beta-catenin-B-cell lymphoma 9 protein complex (Homo sapiens); test: Inhibition of protein interaction between beta-catenin (unknown origin)/BCL9 in HEK293 cells transfected with beta-catenin assessed as reduction in Wnt/beta-catenin transactivation incubated for 24 hrs by Wnt-responsive FOP-Flash luciferase reporter assay; assay type: cell-based; summary of the method: as §1
A549 = test: Cytotoxicity in human A549 cells assessed as reduction in cell viability incubated for 72 hrs by MTS assay; assay type: functional, cell-based; conditions: A549, 72 h; summary of the method: as §3
[9] = Effect on HPRT mRNA expression in human SW480 cells at 20 uM incubated for 24 hrs by qPCR analysis relative to control; assay type: ADME, cell-based; conditions: read-out: FC
Summary of the method: (§4)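 SW480 cells at 1 × 10^6/mL were treated with inhibitor for 24 h. Total RNA was extracted with TRIzol and cDNA made by first-strand synthesis. SYBR green qPCR used human HPRT primers, with CT values normalised to GAPDH as internal reference. Performed in triplicate.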

[10] = Effect on HPRT mRNA expression in human SW480 cells at 5 uM incubated for 24 hrs by qPCR analysis relative to control; assay type: ADME, cell-based; conditions: read-out: FC; summary of the method: as §4
MDA-MB-231 = test: Cytotoxicity in human MDA-MB-231 cells assessed as reduction in cell viability incubated for 72 hrs by MTS assay; assay type: functional, cell-based; conditions: MDA-MB-231, 72 h
Summary of the method: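 Triple-negative breast cancer line seeded at 5 × 10^3 cells/well, held overnight at 37 °C, then exposed to inhibitor over a concentration range for 72 h. Viability read out with a fresh 1:19 mix of PMS (0.92 mg/mL) and MTS (2 mg/mL), incubated 3 h at 37 °C, A490 measured.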

[11] = Effect on HPRT mRNA expression in human SW480 cells at 10 uM incubated for 24 hrs by qPCR analysis relative to control; assay type: ADME, cell-based; conditions: read-out: FC; summary of the method: as §4
[12] = Inhibition of protein interaction between beta-catenin D145A/E155A mutant (unknown origin)/N-terminal biotinylated human BCL9 ( 350 to 375 residues) incubated for 1 hr by Alpha-screen competitive inhibition assay
[13] = Inhibition of protein interaction between beta-catenin K181A mutant (unknown origin)/N-terminal biotinylated human BCL9 ( 350 to 375 residues) incubated for 1 hr by Alpha-screen competitive inhibition assay
[14] = Inhibition of protein interaction between beta-catenin D145A mutant (unknown origin)/N-terminal biotinylated human BCL9 ( 350 to 375 residues) incubated for 1 hr by Alpha-screen competitive inhibition assay

IC50 [1]	Ki [2]	IC50 [4]	Ki [6]	inhibition [7]	inhibition [8]	SMILES	IC50 (SW480 [3])	Activity (SW480 [5])	IC50 (HCT-116)	IC50 (A549)	fold induction at 20 µM [9]	fold induction at 5 µM [10]	IC50 (MDA-MB-231)	fold induction at 10 µM [11]	Ki [12]	Ki [13]	Ki [14]
> 200 µM	5.6 µM	> 200 µM	–	–	–	Cl.Cl.NS(=O)(=O)c1ccc(-c2cc(NC(=O)c3ccc(O[C@H]4CCNC4)c(-c4ccc(F)c(F)c4)c3)ccc2O[C@H]2CCNC2)cc1	220 µM	Non-Toxic	–	–	–	–	–	–	–	–	–
50 µM	–	43 µM	> 915 µM	inactive	inactive	Cl.Cl.O=C(Nc1ccc(O[C@@H]2CCNC2)c(-c2cccc(-c3nn[nH]n3)c2)c1)c1ccc(O[C@H]2CCNC2)c(-c2ccc3ccsc3c2)c1	150 µM	Non-Toxic	240 µM	430 µM	–	–	–	–	–	–	–
26 µM	–	12 µM	–	Active	Active	Cl.Cl.Fc1ccc(-c2cc(-c3ccc4cc(O[C@H]5CCNC5)c(-c5ccc(F)c(F)c5)cc4n3)ccc2O[C@H]2CCNC2)cc1	3.6 µM	Non-Toxic	9.6 µM	23 µM	0.0612	0.369	15 µM	0.319	–	–	–
–	3.7 µM	391 µM	–	–	–	Cl.Cl.O=C(O)c1ccc(-c2cc(NC(=O)c3ccc(O[C@H]4CCNC4)c(-c4ccc(F)c(F)c4)c3)ccc2O[C@H]2CCNC2)cc1	> 400 µM	Non-Toxic	> 400 µM	–	–	–	–	–	–	–	–
–	5.6 µM	–	–	–	–	Cl.Cl.NC(=O)c1cccc(-c2cc(NC(=O)c3ccc(O[C@H]4CCNC4)c(-c4ccc(F)c(F)c4)c3)ccc2O[C@H]2CCNC2)c1	190 µM	Non-Toxic	–	–	–	–	–	–	–	–	–
–	5.4 µM	368 µM	–	–	–	Cl.Cl.O=C(O)c1cccc(-c2cc(NC(=O)c3ccc(O[C@H]4CCNC4)c(-c4ccc(F)c(F)c4)c3)ccc2O[C@H]2CCNC2)c1	> 400 µM	Non-Toxic	> 400 µM	–	–	–	–	–	–	–	–
–	5.2 µM	–	–	–	–	CC(=O)Nc1cccc(-c2cc(NC(=O)c3ccc(O[C@H]4CCNC4)c(-c4ccc(F)c(F)c4)c3)ccc2O[C@H]2CCNC2)c1.Cl.Cl	160 µM	Non-Toxic	–	–	–	–	–	–	–	–	–
–	12 µM	> 400 µM	–	–	–	Cl.Cl.O=C(O)c1ccc(F)c(-c2cc(NC(=O)c3ccc(O[C@H]4CCNC4)c(-c4ccc(F)c(F)c4)c3)ccc2O[C@H]2CCNC2)c1	> 400 µM	Non-Toxic	> 400 µM	–	–	–	–	–	–	–	–

SMILES	IC50 [1]	Ki [2]	IC50 [4]	Ki [6]	inhibition [7]	inhibition [8]	IC50 (SW480 [3])	Activity (SW480 [5])	IC50 (HCT-116)	IC50 (A549)	fold induction at 20 µM [9]	fold induction at 5 µM [10]	IC50 (MDA-MB-231)	fold induction at 10 µM [11]	Ki [12]	Ki [13]	Ki [14]
Cl.Cl.O=C(Nc1ccc(O[C@H]2CCNC2)c(-c2cccc(-c3nn[nH]n3)c2)c1)c1ccc(O[C@H]2CCNC2)c(-c2ccc(F)c(F)c2)c1	–	1 µM	–	–	–	–	140 µM	Non-Toxic	190 µM	410 µM	–	–	92 µM	–	18 µM	4.9 µM	6.5 µM
